Calls of active or inactive are those of the source.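 Rule for the calls: active = SF-1 luciferase reporter signal in cells inhibited by more than 25%; inactive = the rest.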
target: Steroidogenic factor 1 (Homo sapiens) (UniProt Q13285); assay: SF-1 inhibition in luciferase reporter cells, confirmation, selectivity assay for LRH1 inverse agonist project, cell-based, luminescence, powder samples, single concentration (AID 488779); conditions: HEK293T SF-1 5xSFRE luciferase reporter, 20 h; at 5 µM; hits give high values
Sequence (Q13285 whole entry, looked up): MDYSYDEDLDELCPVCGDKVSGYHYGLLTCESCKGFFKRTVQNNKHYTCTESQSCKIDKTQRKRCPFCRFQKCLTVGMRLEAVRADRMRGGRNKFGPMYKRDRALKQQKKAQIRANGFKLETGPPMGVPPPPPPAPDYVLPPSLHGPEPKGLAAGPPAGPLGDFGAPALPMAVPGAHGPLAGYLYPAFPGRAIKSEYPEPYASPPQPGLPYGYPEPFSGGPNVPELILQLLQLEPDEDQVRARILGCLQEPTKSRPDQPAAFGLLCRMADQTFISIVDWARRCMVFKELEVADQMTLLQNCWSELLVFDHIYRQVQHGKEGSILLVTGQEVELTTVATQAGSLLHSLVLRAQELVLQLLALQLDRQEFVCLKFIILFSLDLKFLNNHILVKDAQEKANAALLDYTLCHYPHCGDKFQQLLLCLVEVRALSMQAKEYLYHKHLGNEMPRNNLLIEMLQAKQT
Method in brief: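 Assay system: HEK293T cells with SF-1 and SFRE-luciferase reporter | Measure: Percent inhibition of luminescence from average fold change versus DMSO-treated cells | Replication: Triplicate wells per compound, averaged | Incubation: 20 h compound exposure | Detection: Luminescent luciferase readout | Compound: Single nominal dose of 5 µM test compound | Controls: DMSO-treated cells as vehicle reference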

Row | SMILES | inhibition
1 | O=c1cc(N2CCN(c3ncccc3C(F)(F)F)CC2)[nH]c(=O)n1C1CCCCC1 | 5% (inactive)
2 | C=CCn1c(N2CCN(c3cccc(C(F)(F)F)c3)CC2)cc(=O)n(C2CCCCC2)c1=O | -24% (inactive)
3 | N#CCn1c(N2CCN(c3cccc(C(F)(F)F)c3)CC2)cc(=O)n(C2CCCCC2)c1=O | 4% (inactive)
4 | Cn1c(=O)cc(N2CCN(c3ccc(F)cc3)CC2)[nH]c1=O | -2% (inactive)
5 | O=c1cc(N2CCN(c3cc(C(F)(F)F)ccn3)CC2)[nH]c(=O)n1C1CCCCC1 | -83% (inactive)
6 | O=c1cc(N2CCN(C3CCCCC3)CC2)[nH]c(=O)n1C1CCCCC1 | 9% (inactive)
7 | CCN1CCN(c2cc(=O)n(C3CCCCC3)c(=O)[nH]2)CC1 | 5% (inactive)
8 | O=c1cc(N2CCN(C(c3ccccc3)c3ccccc3)CC2)[nH]c(=O)n1C1CCCCC1 | -8% (inactive)
9 | Cc1ccc(C)n1CCN1CCN(c2cc(=O)n(C3CCCCC3)c(=O)[nH]2)CC1 | 7% (inactive)
10 | O=c1cc(N2CCN(c3ccc(F)cc3F)CC2)[nH]c(=O)n1C1CCCCC1 | -49% (inactive)
11 | O=c1cc(N2CCCC2)[nH]c(=O)n1C1CCCCC1 | 5% (inactive)
12 | O=c1cc(N2CCN(c3ccnc4cc(Cl)ccc34)CC2)[nH]c(=O)n1C1CCCCC1 | 11% (inactive)
13 | Cc1cc(C)cc(N2CCN(c3cc(=O)n(C4CCCCC4)c(=O)[nH]3)CC2)c1 | -4% (inactive)
14 | O=c1cc(N2CCN(CCN3CCOCC3)CC2)[nH]c(=O)n1C1CCCCC1 | 9% (inactive)
15 | COc1ccc(N2CCN(c3cc(=O)n(C4CCCCC4)c(=O)[nH]3)CC2)cc1 | 5% (inactive)
16 | CCn1c(=O)cc(N2CCN(C(=O)c3ccco3)CC2)[nH]c1=O | 30%
17 | O=c1cc(N2CCN(c3nc(-c4ccccc4)ns3)CC2)[nH]c(=O)n1C1CCCCC1 | 1% (inactive)
18 | O=c1cc(N2CCN(Cc3ccc4c(c3)OCO4)CC2)[nH]c(=O)n1C1CCCCC1 | 24%
19 | CC(C)Cn1c(=O)cc(N2CCN(c3cccc(C(F)(F)F)c3)CC2)[nH]c1=O | -95% (inactive)
20 | O=C(c1ccco1)N1CCN(c2cc(=O)n(C3CCCCC3)c(=O)[nH]2)CC1 | 6% (inactive)

Row | SMILES | inhibition
21 | O=c1cc(N2CCN(c3nccc4occc34)CC2)[nH]c(=O)n1C1CCCCC1 | -14% (inactive)
22 | O=c1cc(N2CCC(Cc3ccccc3)CC2)[nH]c(=O)n1C1CCCCC1 | 9% (inactive)
23 | C=CCn1c(=O)cc(N2CCN(c3cccc(C(F)(F)F)c3)CC2)[nH]c1=O | -164% (inactive)
24 | O=c1cc(N2CCN(c3cccc(Cl)c3)CC2)[nH]c(=O)[nH]1 | 2% (inactive)
25 | O=c1cc(N2CCN(c3cccc(Br)c3)CC2)[nH]c(=O)n1C1CCCCC1 | -23% (inactive)
26 | O=c1cc(N2CCN(c3ccccc3)CC2)[nH]c(=O)n1C1CCCCC1 | -3% (inactive)
27 | C=CCN1CCN(c2cc(=O)n(C3CCCCC3)c(=O)[nH]2)CC1 | -13% (inactive)
28 | O=c1cc(N2CCN(c3cccc(C(F)(F)F)c3)CC2)[nH]c(=O)n1Cc1ccccc1 | 1% (inactive)
29 | O=c1cc(N2CCN(c3ccccn3)CC2)[nH]c(=O)n1C1CCCCC1 | -7% (inactive)
30 | O=c1cc(N2CCN(c3cccc(Cl)n3)CC2)[nH]c(=O)n1C1CCCCC1 | -3% (inactive)
31 | O=c1cc(N2CCN(c3cccc(C(F)(F)F)n3)CC2)[nH]c(=O)n1C1CCCCC1 | 9% (inactive)
32 | O=c1cc(N2CCCCC2)[nH]c(=O)n1C1CCCCC1 | 23% (inactive)
33 | O=c1cc(N2CCN(c3cccc(Cl)c3Cl)CC2)[nH]c(=O)n1C1CCCCC1 | 3% (inactive)
34 | O=c1cc(N2CCN(c3ncccc3Cl)CC2)[nH]c(=O)n1C1CCCCC1 | 13% (inactive)
35 | O=c1cc(N2CCN(c3cccc(C(F)(F)F)c3)CC2)[nH]c(=O)n1C1CCCCC1 | -1% (inactive)
36 | O=c1cc(N2CCN(c3ccc(C(F)(F)F)cc3)CC2)[nH]c(=O)n1C1CCCCC1 | 1% (inactive)
37 | CCn1c(=O)cc(N2CCN(Cc3ccccc3)CC2)[nH]c1=O | 27%
38 | COC(=O)C1CCN(c2cc(=O)n(C3CCCCC3)c(=O)[nH]2)CC1 | 6% (inactive)
39 | O=c1cc(N2CCN(c3ccccc3C(F)(F)F)CC2)[nH]c(=O)n1C1CCCCC1 | 5% (inactive)
40 | O=c1cc(N2CCN(c3ccccc3Cl)CC2)[nH]c(=O)n1C1CCCCC1 | -19% (inactive)

Row | SMILES | inhibition
41 | Cn1c(=O)cc(N2CCN(c3cccc(Cl)c3)CC2)[nH]c1=O | -2% (inactive)
42 | CC1CCN(c2cc(=O)n(C3CCCCC3)c(=O)[nH]2)CC1 | -5% (inactive)
43 | CCn1c(=O)cc(N2CCN(c3cccc(C(F)(F)F)c3)CC2)[nH]c1=O | -81% (inactive)
44 | CCOC(=O)N1CCN(c2cc(=O)n(C3CCCCC3)c(=O)[nH]2)CC1 | 19% (inactive)
45 | CCn1c(=O)cc(N2CCN(c3ccc(F)cc3)CC2)[nH]c1=O | 10% (inactive)
46 | CCn1c(=O)cc(N2CCN(c3ccccc3)CC2)[nH]c1=O | 7% (inactive)
47 | O=c1cc(N2CCN(c3cccc(C(F)(F)F)c3)CC2)n(Cc2ccccc2)c(=O)n1C1CCCCC1 | 3% (inactive)
48 | O=c1cc(N2CCN(c3cccc(Cl)c3)CC2)[nH]c(=O)n1C1CCCCC1 | 5% (inactive)
49 | Cc1ccc(Cl)cc1N1CCN(c2cc(=O)n(C3CCCCC3)c(=O)[nH]2)CC1 | -12% (inactive)
50 | CC1CCN(c2cc(=O)n(Cc3ccc(F)cc3)c(=O)[nH]2)CC1 | 0% (inactive)
51 | O=C(c1ccccc1)N1CCN(c2cc(=O)n(C3CCCCC3)c(=O)[nH]2)CC1 | 2% (inactive)
52 | O=c1cc(N2CCN(c3ccccc3)CC2)[nH]c(=O)n1Cc1ccc(F)cc1 | -18% (inactive)
53 | O=c1cc(N2CCN(c3cccc(F)c3)CC2)[nH]c(=O)n1C1CCCCC1 | -112% (inactive)
54 | O=c1cc(N2CCN(c3cccc(C(F)(F)F)c3)CC2)[nH]c(=O)n1-c1ccccc1 | -3% (inactive)
55 | O=c1cc(N2CCc3ccccc32)[nH]c(=O)n1C1CCCCC1 | 23% (inactive)
56 | O=c1cc(N2CCOCC2)[nH]c(=O)n1C1CCCCC1 | 0% (inactive)
57 | CCn1c(=O)cc(N2CCN(c3cccc(Cl)c3)CC2)[nH]c1=O | -10% (inactive)
58 | O=c1cc(N2CCN(c3cc(Cl)cc(Cl)c3)CC2)[nH]c(=O)n1C1CCCCC1 | -9% (inactive)
59 | O=c1cc(N2CCN(Cc3ccc(Cl)cc3)CC2)[nH]c(=O)n1C1CCCCC1 | -4% (inactive)
60 | O=c1cc(N2CCN(c3ccc(F)cc3)CC2)[nH]c(=O)n1C1CCCCC1 | -2% (inactive)

— PubChem BioAssay AID488779 (The Scripps Research Institute Molecular Screening Center, 2010)
